Bioassay records from PubChem BioAssay.
Most compounds without a hit are left out; they make up all but 3.5% or so of the library.
RGS4 inh: RGS4 inhibitors, primary screen, cell-based, HEK293 M3R inducible RGS4, calcium flux | 310,000 tested, 0.45% active | Regulator of G-protein signaling 4 (Homo sapiens), P49798 | Fluo-4 calcium flux; stronger effect = higher value; triggered by carbachol at its EC20 | B-score at 10 µM;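 active = B-score, a plate-corrected calcium signal, over three deviations above library mean, with baseline fluorescence within five deviations of library mean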;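 note: RGS4 expression induced by doxycycline in cells with stable M3 receptor; B-score is computed from the integrated fluorescence ratio over baseline after carbachol; higher B-score means a larger calcium signal and so more RGS4 inhibition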
Target sequence (P49798 whole entry, looked up): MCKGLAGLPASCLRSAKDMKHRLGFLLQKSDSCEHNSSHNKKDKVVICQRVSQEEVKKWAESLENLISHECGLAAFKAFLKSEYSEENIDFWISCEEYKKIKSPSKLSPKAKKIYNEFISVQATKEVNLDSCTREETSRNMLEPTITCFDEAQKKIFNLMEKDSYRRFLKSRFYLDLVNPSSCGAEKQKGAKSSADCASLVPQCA
MrgX1 antagonist: antagonists of human MrgX1 receptor, primary screen, HEK293 cells, Fluo-4 calcium flux; Mas-related G-protein coupled receptor member X1 (Homo sapiens), Q96LB2; BAM8-22 antagonism; stronger effect = lower value; B-score at 10 µM; 310,000 tested, 1.3% active; AID 588676, 2011;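 active = calcium-response B-score plate-corrected more than 3 library SD below zero, starting fluorescence within 5 deviations, no agonist response on first addition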;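 note: peak minus trough fluorescence over baseline after final BAM8-22 challenge near maximal dose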
Target sequence (Q96LB2 whole entry, looked up): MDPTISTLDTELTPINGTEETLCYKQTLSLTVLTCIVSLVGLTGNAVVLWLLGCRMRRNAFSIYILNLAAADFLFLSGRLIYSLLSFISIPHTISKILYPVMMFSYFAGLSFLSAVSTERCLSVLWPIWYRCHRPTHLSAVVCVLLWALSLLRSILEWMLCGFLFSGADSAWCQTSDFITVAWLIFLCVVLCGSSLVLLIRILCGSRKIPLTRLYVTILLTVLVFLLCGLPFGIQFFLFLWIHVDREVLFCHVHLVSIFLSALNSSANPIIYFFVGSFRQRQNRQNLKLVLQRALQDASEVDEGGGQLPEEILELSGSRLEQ
MrgX1 agonist: agonists of human MrgX1 receptor, primary screen, HEK293 cells, Fluo-4 calcium flux; B-score at 10 µM; Mas-related G-protein coupled receptor member X1 (Homo sapiens), Q96LB2; 310,000 tested, 0.44% active; Fluo-4 calcium fluorescence, agonist mode; stronger effect = higher value;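 active = calcium response B-score plate-corrected fluorescence ratio at least 3 library SD, with starting fluorescence B-score inside 5 SD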
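Material: MrgX1-expressing HEK293 cells; input: 15,000 cells per well; doses: test compound given as first of three sequential additions; schedule: overnight plating before 1 h dye loading; technique: Fluo-4 NW calcium-flux fluorescence, kinetic read; evaluation: baseline-normalised fluorescence change ratio, B-scored; control set: plate-wise positive and negative controls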
MrgX1 allo act: positive allosteric modulators of MrgX1, primary screen, HEK293 cells, Fluo-4 calcium flux | FDSS; stronger effect = higher value | Mas-related G-protein coupled receptor member X1 (Homo sapiens), Q96LB2 | AID 588675, 2011 | B-score at 10 µM | 310,000 tested, 0.63% active;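 active = plate-corrected calcium response at least 3 library SD above typical, normal starting fluorescence, not activating the receptor alone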;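 note: compound read alongside a low EC10 to EC30 dose of BAM8-22 agonist; peak minus trough fluorescence over baseline measured at the second addition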
RGS4 pot: RGS4 potentiators or activators, primary screen, cell-based, HEK293 M3R inducible RGS4, calcium flux; 310,000 tested, 0.92% active; B-score at 10 µM; carbachol calcium flux Fluo4; stronger effect = lower value; AID 463111, 2010;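 active = B-score of the integrated calcium signal more than 4 SD below the library mean, with starting fluorescence not abnormally high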;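 note: negative B-score means reduced calcium response which marks RGS4 activation or potentiation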
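System – HEK293 FlpIn-TREx cells, stable M3R, doxycycline-inducible RGS4 · Reagent – ECmax carbachol challenge · Times – compound preincubation 20 min at room temperature before agonist · Technique – Fluo4 fluorescence kinetic imaging of calcium · Measure – B score of integrated Fluo4 ratio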
* = called active by the depositor; i = inactive; nt = no result shown.

SMILES	RGS4 inh	MrgX1 antagonist	MrgX1 agonist	MrgX1 allo act	RGS4 pot
Cc1nc2cc(Cl)ccc2c(=O)n1Cc1ccncc1	i	i	i	i	i
COc1ccccc1C(=O)NCCC(=O)N(C)CC(=O)Nc1ccc(C)cc1	i	-5.17*	i	i	i
Cc1c(CCC(=O)N2CCC[C@H]2C(=O)O)c(=O)oc2c(C)c3oc4c(c3cc12)CCCC4	i	i	i	7.23*	i
CCOc1ccc(Br)cc1/C(C)=N\NC1=NCCN1	i	i	i	i	-6.97*
Cc1ccc(/C=C2\SC(N3CCN(C(c4ccccc4)c4ccccc4)CC3)=NC2=O)o1	i	i	i	i	-9.4*
C(=N\Nc1nc(-c2ccccc2)cs1)/c1ccncc1	i	i	i	i	i
Cc1c(Cl)c([N+](=O)[O-])nn1CCCC(=O)N1CCN(c2ccccc2)CC1	i	-5.28*	i	i	i
COc1cc2ccccc2cc1C(=O)N(CCN(C)C)c1nc2c(OC)ccc(OC)c2s1	i	i	i	8.82*	i
NC(=O)NC(=O)C(Nc1ccc(N2CCCCC2)cc1)c1ccccc1 (stereo not drawn)	i	i	i	i	-9.05*
Cc1ccc(CNCc2cc(Cl)ccc2O)cc1	nt	i	i	i	nt
CC(C)c1ccc(NC2CCCN(C(=O)CCc3cnn(C)c3)C2)cc1 (stereo not drawn)	i	i	i	i	i
CCCCCc1ccc(OCCCC[n+]2ccccc2)c(CCCCC)c1	i	i	i	i	-7.75*
Cc1ccc(NC(=O)C(C)OC(=O)c2ccc(NC(=O)CC#N)cc2)cc1S(=O)(=O)N1CCOCC1 (stereo not drawn)	i	-4.54*	i	i	i
CC(=O)N(CCCNC(=O)c1ccccc1)C(=O)c1ccccc1	i	i	i	i	i
O=C(O)C(c1ccccc1)N1C(=O)/C(=C\c2ccc(O)c(O)c2)SC1=S (stereo not drawn)	i	i	27.5*	i	i
Cc1cc(/C=C(\C#N)c2nc3ccccc3[nH]2)c(C)n1C	i	i	i	i	i
CN1CCN(C(=O)c2cnn3c2NC(c2ccccc2)CC3C(F)(F)F)CC1 (stereo not drawn)	i	i	i	i	i
CCOc1ccc(-c2[nH]ncc2-c2ccc(Cl)cc2)c(O)c1	i	-13.2*	i	12.7*	i
O=C(O)CC/C(=N\Nc1ccc([N+](=O)[O-])cc1)c1ccccc1	i	-5.89*	i	i	i
N#CC1CC(c2ccc([N+](=O)[O-])cc2)=NN1c1ccc([N+](=O)[O-])cc1 (stereo not drawn)	i	-6.2*	i	i	i
COc1ccccc1CCc1nnc(CCC(=O)NCCCOc2cccnc2)o1	i	i	i	i	i
Cc1cc(N2CCOCC2)nc2ccc(NC(=O)CCC(=O)N3CCN(c4cccc(C(F)(F)F)c4)CC3)cc12	i	i	i	i	i
CCCCn1c(C(C)NC(=O)CC)nc2ccccc21 (stereo not drawn)	i	i	i	i	i
CC(C)CN(C(=O)COC(=O)/C=C/c1cccs1)c1c(N)n(Cc2ccccc2)c(=O)[nH]c1=O	i	i	i	i	i
CCC(Sc1nc(C)cc(C)n1)C(=O)Nc1nccs1 (stereo not drawn)	i	i	i	i	i
SMILES	RGS4 inh	MrgX1 antagonist	MrgX1 agonist	MrgX1 allo act	RGS4 pot
O=C(O)COc1ccccc1/C=N/NC(=O)CSc1nc2ccccc2n1Cc1ccc(Cl)cc1	i	i	i	i	i
O=C(CN1CCN(c2ccccn2)CC1)N1c2ccccc2Sc2ccc(C(F)(F)F)cc21	i	i	i	i	i
Cc1nn(-c2ccc([N+](=O)[O-])cc2)c2c1C(c1cccc(Br)c1)N1C(=N2)C(=O)Nc2ccccc21 (stereo not drawn)	i	-5.83*	i	i	i
Cc1ccc(NC(=O)C2CCN(S(=O)(=O)c3ccc4c(c3)CCCC(=O)N4)CC2)cc1N(C)C	i	i	i	i	i
CC1CCCN(C(=O)CCc2nnc(-c3ccc4c(c3)OCO4)o2)C1 (stereo not drawn)	i	i	i	i	i
COc1ccc2ccccc2c1-c1sc(Nc2ccccc2)n[n+]1-c1ccc(F)cc1	i	-5.87*	i	i	i
CC(C)c1ccc(N(C(=O)c2ccc3c(c2)OCO3)C2C=CS(=O)(=O)C2)cc1 (stereo not drawn)	i	i	i	i	i
CCc1nc(CNC(=O)C2CCC(=O)N(Cc3cccc(OC)c3)C2)no1 (stereo not drawn)	i	i	i	i	i
COc1c(CC=C(C)C)cc(C2CC(=O)c3c(O)cc(O)cc3O2)cc1CC=C(C)C (stereo not drawn)	i	i	i	i	-8.27*
c1cc2c3c(cccc3c1)NC1(CCC3(CC1)Nc1cccc4cccc(c14)N3)N2	i	i	i	7.03*	-8.22*
Cc1noc(C)c1C(=O)N1CCN(c2ccc(OCc3ccccc3)cc2)CC1	i	i	i	i	i
CCCOc1ccc(C(=O)NNC(=S)NC(=O)c2cc(-c3ccccc3)nc3ccccc23)cc1	i	-4.71*	i	i	-9.33*
Cc1cc(C)c(S(=O)(=O)NCC(c2ccco2)N2CCc3ccccc3C2)c(C)c1 (stereo not drawn)	i	i	i	i	i
O=c1[nH]c(/C=C/c2ccc(Cl)cc2Cl)c([N+](=O)[O-])c(=O)[nH]1	i	i	i	i	i
Cc1nn(C)cc1C(C(=O)NC1CCCCC1)N(C(=O)Cc1cccs1)c1ccc(C(C)C)cc1 (stereo not drawn)	i	i	26.5*	i	i
O=C(Cc1ccc(Cl)cc1)Nc1ccccc1N1CCN(C(=O)c2ccccc2)CC1	i	i	i	i	-7.11*
CC1=C(C)/C(=N\OS(=O)(=O)c2ccc(C)cc2)C=CC1=O	nt	-5.19*	i	i	nt
Cc1ccc(Cc2c(C)nc3nc(SCC(=O)NCCCN4CCOCC4)nn3c2C)cc1	i	i	i	i	i
COc1cc(Cl)c(C)cc1Nc1ncccn1	i	i	i	i	i
COc1ccccc1-c1coc2cc(OC(=O)N3CCOCC3)ccc2c1=O	i	i	i	i	i
CCc1nnc(NC(=O)c2cccc(C(=O)Nc3nnc(CC)s3)n2)s1	i	i	i	27.4*	i
